Measured values taken from ChEMBL document CHEMBL1671697, “Lipophilic bisphosphonates are potent inhibitors of Plasmodium liver-stage growth” (Antimicrob Agents Chemother, 2010).
Values joined by “and” are separate entries in the source; they are usually repeats but may differ in a detail not shown here. Equal entries are not always repeated. Active and inactive are the calls of the source. The calls are words filed in the database; no cut-off is given here.

Key:
Plasmodium berghei [1] = experiment: (§1) Antiplasmodial activity against 5 X 10^6 blood stream Plasmodium berghei NK65 infected in 12 wk old C57BL/6 mouse assessed as parasitemia at 20 mg/kg, ip administered once daily via a regimen of day 2, 1 pre-infection, on the day of infection followed by day 1 and 2 postinfection for 5 days by microscopic analysis; type: functional; conditions: route intraperitoneal
Method in brief: (§2)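 Mice, five per group, were dosed i.p. daily for 5 days and challenged on day 0 with 5 × 10^6 blood-stage P. berghei parasites. Parasitemia was monitored by blood smear, and the delay in prepatent period was recorded.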

Plasmodium berghei [2] = experiment: Antiplasmodial activity against Plasmodium berghei NK65 infected in 12 wk old C57BL/6 mouse assessed as prepatent period at 10 mg/kg, ip administered once daily via a regimen of day 1 pre-infection, on the day of infection followed by day 1 postinfection for 3 days by microscopic analysis; type: functional, organism-based; set-up: dose 10 mg/kg
Plasmodium berghei [3] = experiment: Antiplasmodial activity against Plasmodium berghei NK65 infected in 12 wk old BALB/c mouse assessed as prepatent period at 17 mg/kg, ip administered once daily on the day of infection followed by day 1 postinfection for 2 days by microscopic analysis; type: functional; conditions: route intraperitoneal
Plasmodium berghei [4] = experiment: Antiplasmodial activity against Plasmodium berghei NK65 infected in 8 wk old C57BL/6 mouse assessed as prepatent period at 20 mg/kg, ip administered once daily via a regimen of day 1 pre-infection, on the day of infection followed by day 1, 2 and 3 days postinfection […] by microscopic analysis; type: functional; conditions: route intraperitoneal
Plasmodium berghei [5] = experiment: Antiplasmodial activity against Plasmodium berghei NK65 infected in 8 wk old C57BL/6 mouse assessed as prepatent period at 20 mg/kg, ip administered once daily via regimen of […], on the day of infection followed by day 1 postinfection for 4 days by microscopic analysis; type: functional; conditions: route intraperitoneal
Plasmodium berghei [6] = experiment: as §1, with “prepatent period” for “parasitemia”; type: functional; conditions: route intraperitoneal; method in brief: as §2
Plasmodium berghei [7] = experiment: Antiplasmodial activity against Plasmodium berghei NK65 infected in 12 wk old C57BL/6 mouse assessed as prepatent period at 10 mg/kg, ip administered once daily via a regimen of day 2, 1 days pre-infection, on the day of infection followed by day 1 postinfection for 4 days by microscopic analysis; type: functional, organism-based; set-up: dose 10 mg/kg
Plasmodium berghei [8] = experiment: Antiplasmodial activity against Plasmodium berghei NK65 infected in 12 wk old BALB/c mouse assessed as prepatent period at 5 mg/kg, ip administered once daily on the day of infection followed by day 1 postinfection for 2 days by microscopic analysis; type: functional; conditions: route intraperitoneal
Plasmodium berghei [9] = experiment: as §1, with “delay in prepatent period” for “parasitemia”; type: functional; conditions: route intraperitoneal; method in brief: as §2
[10] = Partition coefficient, log P of the compound; type: physicochemical; conditions: octanol/water
Plasmodium berghei [11] = experiment: (§3) Antiplasmodial activity against 3000 Plasmodium berghei NK65 liver stage sporozoites infected in 12 wk old C57BL/6 mouse assessed as delay in prepatent period at 20 mg/kg, ip administered once daily via a regimen of day 2, 1 pre-infection, on the day of infection followed by day 1 and 2 postinfection for 5 days by microscopic analysis; type: functional; conditions: route intraperitoneal
Method in brief: (§4)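 Mice were given compound i.p. once daily from 2 days before to 2 days after sporozoite challenge (5 doses). Challenge was 3,000 infectious P. berghei sporozoites. Parasitemia was followed by blood smear until 3–5%, then mice were sacrificed. Complete protection means no blood-stage parasites in smears; observation lasted 28 days.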

Plasmodium berghei [12] = experiment: Antiplasmodial activity against Plasmodium berghei NK65 infected in 12 wk old C57BL/6 mouse assessed as prepatent period at 20 mg/kg, ip administered once daily via a regimen of day 1 pre-infection, on the day of infection followed by day 1 postinfection for 3 days by microscopic analysis; type: functional; conditions: route intraperitoneal
Plasmodium falciparum [13] = experiment: Antiplasmodial activity against chloroquine-sensitive Plasmodium falciparum 3D7 assessed as suppression of parasitemia by microscopic analysis
[14] = Cytotoxicity against human HepG2 cells after 22 hrs; type: cell-based; conditions: read-out: TC50
Method in brief: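 HepG2 cells were seeded at 70% confluence the day before treatment, then exposed to a range of inhibitor concentrations for 22 h at 37°C, 5% CO2. CellTiter One reagent was then added for 2 h more, and OD495 was read. IC50 (TC50) was fit by nonlinear regression of percent viable cells against concentration.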

Plasmodium falciparum [15] = experiment: Antiplasmodial activity against chloroquine-resistant Plasmodium falciparum W2mef assessed as suppression of parasitemia by microscopic analysis
[16] = Inhibition of Plasmodium vivax GGPPS
Plasmodium berghei [17] = experiment: Antimalarial activity against Plasmodium berghei NK65 infected in human HepG2 cells after 48 hrs by RT-PCR; type: functional, organism-based; conditions: NK65, HepG2, 48 h
Method in brief: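 P. berghei NK65 sporozoites (10,000 per well) added to human HepG2 monolayers seeded the day before, in DMEM with 10% FBS, with compound diluted in PBS; 37°C, 5% CO2, 48 h. Medium and compound were renewed at 24 h. Parasite 18S rRNA copies were quantified by real-time PCR against a plasmid standard and expressed relative to untreated control. IC50 was obtained by nonlinear regression.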

[18] = Inhibition of Plasmodium vivax FPPS
Plasmodium berghei [19] = experiment: Antiplasmodial activity against Plasmodium berghei NK65 infected in 12 wk old BALB/c mouse assessed as prepatent period at 20 mg/kg, ip administered once daily via regimen of 1 preinfection, on day of infection followed by regimen of 1 day post infection for 3 days by microscopic analysis; type: functional; conditions: route intraperitoneal
Plasmodium berghei [20] = experiment: Antiplasmodial activity against Plasmodium berghei NK65 infected in 12 wk old BALB/c mouse assessed as prepatent period assessed as complete suppression of parasitemia at 20 mg/kg, ip administered once daily via a regimen of day 2, 1 pre-infection, on the day of infection followed by day 1 and 2 postinfection […] by microscopic analysis; type: functional; conditions: route intraperitoneal
Plasmodium berghei [21] = experiment: Antiplasmodial activity against Plasmodium berghei NK65 infected in 12 wk old C57BL/6 mouse assessed as prepatent period at 2 mg/kg, ip administered once daily via a regimen of day 2, 1 pre-infection, on the day of infection followed by day 1 and 2 postinfection for 5 days by microscopic analysis; type: functional; conditions: route intraperitoneal
Plasmodium berghei [22] = experiment: as §3, with “2” for “20”; type: functional; conditions: route intraperitoneal; method in brief: as §4
Plasmodium berghei [23] = experiment: as §1, with “prepatent period” for “parasitemia”, “1.5” for “20”; type: functional; conditions: route intraperitoneal; method in brief: as §2
Plasmodium berghei [24] = experiment: Antiplasmodial activity against Plasmodium berghei NK65 infected in 12 wk old BALB/c mouse assessed as prepatent period at 5 mg/kg, ip administered once daily via a regimen of day 2, 1 pre-infection, on the day of infection followed by day 1 and 2 postinfection […] by microscopic analysis; type: functional; conditions: route intraperitoneal
Plasmodium berghei [25] = experiment: as §1, with “delay in prepatent period” for “parasitemia”, “1.5” for “20”; type: functional; conditions: route intraperitoneal; method in brief: as §2
Plasmodium berghei [26] = experiment: as §3, with “1.5” for “20”; type: functional; conditions: route intraperitoneal; method in brief: as §4
Plasmodium berghei [27] = experiment: Antiplasmodial activity against Plasmodium berghei NK65 infected in 12 wk old C57BL/6 mouse assessed as prepatent period at 1.5 mg/kg, ip administered once daily via a regimen of day 2, 1 pre-infection, on the day of infection followed by day 1 and 2 postinfection for 5 days by microscopic analysis; type: functional; conditions: route intraperitoneal
Plasmodium berghei [28] = experiment: Antiplasmodial activity against Plasmodium berghei NK65 infected in C57BL/6 mouse assessed as completed protection of mouse, ip administered once daily via a regimen of day 2, 1 pre-infection, on day of infection followed by a regimen of day 1 and 2 post infection for 5 days measured after 28 days; type: functional, organism-based; method in brief: as §4
Plasmodium berghei [29] = experiment: as §1, with “1.5” for “20”; type: functional; conditions: route intraperitoneal; method in brief: as §2
Plasmodium berghei [30] = experiment: Antiplasmodial activity against Plasmodium berghei NK65 infected in 12 wk old C57BL/6 mouse assessed as prepatent period at 0.5 mg/kg, ip administered once daily via a regimen of day 2, 1 pre-infection, on the day of infection followed by day 1 postinfection for 4 days by microscopic analysis; type: functional; conditions: route intraperitoneal
Plasmodium berghei [31] = experiment: Antiplasmodial activity against Plasmodium berghei NK65 infected in 12 wk old C57BL/6 mouse assessed as prepatent period at 5 mg/kg, ip administered once daily via a regimen of day 2, 1 pre-infection, on the day of infection followed by day 1 and 2 postinfection for 5 days by microscopic analysis; type: functional; conditions: route intraperitoneal
Plasmodium berghei [32] = experiment: as §3, with “5” for “20”; type: functional; conditions: route intraperitoneal; method in brief: as §4
Plasmodium berghei [33] = experiment: Antiplasmodial activity against Plasmodium berghei NK65 infected in 14 wk old C57BL/6 mouse assessed as prepatent period at 5 mg/kg, ip administered once daily via a regimen of day 2, 1 pre-infection, on the day of infection followed by day 1 and 2 postinfection […] by microscopic analysis; type: functional, organism-based; set-up: dose 5 mg/kg
Plasmodium berghei [34] = experiment: Antiplasmodial activity against Plasmodium berghei NK65 infected in 12 wk old C57BL/6 mouse assessed as prepatent period at 0.8 mg/kg, ip administered once daily via a regimen of day 2, 1 pre-infection, on the day of infection followed by day 1, 2 and 3 days postinfection […] by microscopic analysis; type: functional; conditions: route intraperitoneal
Plasmodium berghei [35] = experiment: as §3, with “0.8” for “20”; type: functional; conditions: route intraperitoneal; method in brief: as §4

Row | SMILES | IC50 (Plasmodium falciparum [13]) [µM] | CC50 at 22 h [14] [µM] | IC50 (Plasmodium falciparum [15]) [µM] | IC50 [16] [µM] | Ki [16] [µM] | IC50 (Plasmodium berghei [17]) [µM] | IC50 [18] [µM] | Ki [18] [µM] | also measured
1 | O=P(O)(O)C(O)(Cc1cccnc1)P(=O)(O)O [RISEDRONIC ACID] | 1.2 | 13000 | 1.4 | 1.1 | 0.024 | 16 | 1.7 | 0.048 | Activity (Plasmodium berghei [1]): 0.09%; Activity (Plasmodium berghei [2]): inactive; Activity (Plasmodium berghei [3]): 1 days; Activity (Plasmodium berghei [4]): 6 days; Activity (Plasmodium berghei [5]): 4 days; Activity (Plasmodium berghei [6]): 2 days; Activity (Plasmodium berghei [7]): inactive; Activity (Plasmodium berghei [8]): 0.5 days; Activity (Plasmodium berghei [9]): 1 days; logP [10]: -5.5; Activity (Plasmodium berghei [11]): 4 days; Activity (Plasmodium berghei [12]): 2.5 days; Activity (Plasmodium berghei [19]): 0.5 days; Activity (Plasmodium berghei [20]): 8 days and 3 days
2 | CCCCCCCCCCN(C)CC(P(=O)(O)O)P(=O)(O)O | 0.45 | 1000 | 2.2 | 0.7 | 0.016 | 8 | 1.5 | 0.043 | Activity (Plasmodium berghei [21]): 9 days; logP ([10]; read-out: logP): -3.4; Activity (Plasmodium berghei [22]): 5 days
3 | CC[C@H](C)C(=O)O[C@H]1C[C@H](O)C=C2C=C[C@H](C)[C@H](CC[C@@H](O)C[C@@H](O)CC(=O)O)[C@H]21 [PRAVASTATIN SODIUM] | – | – | – | – | – | > 200 | – | – | –
4 | CCCCCCCCCCOc1ccc[n+](CC(P(=O)([O-])O)P(=O)(O)O)c1 (configuration not stated) | 0.67 | 2000 | 0.59 | 0.56 | 0.013 | 10 | 1.5 | 0.043 | Activity (Plasmodium berghei [23]): 5 days; Activity (Plasmodium berghei [24]): >28 days; Activity (Plasmodium berghei [25]): 4 days; Activity (Plasmodium berghei [26]): >28 days; logP ([10]; read-out: logP): -1.2; Activity (Plasmodium berghei [27]): >28 days; Activity (Plasmodium berghei [28]): Active; Activity (Plasmodium berghei [29]): 0.01%; Activity (Plasmodium berghei [30]): 3 days
5 | COC(=O)[C@H](CC(C)C)NC(=O)c1ccc(NC[C@@H](N)CS)cc1-c1cccc2ccccc12 | – | – | – | – | – | 30 | – | – | Activity (Plasmodium berghei [31]): 4 days; Activity (Plasmodium berghei [32]): 0 days; Activity (Plasmodium berghei [33]): inactive
6 | NCCC(O)(P(=O)(O)O)P(=O)(O)O [PAMIDRONIC ACID] | – | – | – | – | – | > 200 | – | – | –
7 | CCCCCCCCN(C)CC(P(=O)(O)O)P(=O)(O)O | 0.65 | 1000 | 2 | 0.63 | 0.015 | 8.8 | 1.5 | 0.043 | Activity (Plasmodium berghei [34]): 7 days; logP [10]: -4.1; Activity (Plasmodium berghei [35]): 3 days
